Measured values: ChEMBL document CHEMBL1125112, “Antitumor imidazotetrazines. 20. Preparation of the 8-acid derivative of mitozolomide and its utility in the preparation of active antitumor agents” (1990)

What was measured:
Format in all cases: functional
L1210 [1] = assay: In vivo antitumor activity against the L1210 leukemia cell line in mouse species B6D2F1 after peroral administration (inoculum cells-10E5,iv) at the dose of 200 mg/kg; conditions: route oral
L1210 [2] = assay: In vivo antitumor activity against the L1210 leukemia cell line in mouse species B6D2F1 after peroral administration (inoculum cells-10E5,iv) at the dose of 100 mg/kg on 7th day; conditions: route oral
Outline: (§1)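 B6D2F1 mice were inoculated with 10^5 L1210 leukemia cells, ip or iv as the line states. Compound was given orally as a suspension in 1% (carboxymethyl)cellulose in water, dosed on day 1 or 3, over 28–39 days. T/C% = mean death day of treated/mean death day of controls. Survivors to the end were counted in groups of 7–8.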

L1210 [3] = assay: In vivo antitumor activity against the L1210 leukemia cell line in mouse species B6D2F1 after peroral administration (inoculum cells-10E5,iv) at the dose of 200 mg/kg on 7th day; conditions: route oral; outline: as §1
L1210 [4] = assay: In vivo antitumor activity against the L1210 leukemia cell line in mouse species B6D2F1 after peroral administration (inoculum cells-10E5,iv) at the dose of 100 mg/kg; conditions: route oral
L1210 [5] = assay: In vivo antitumor activity against the L1210 leukemia cell line in mouse species B6D2F1 after peroral administration (inoculum cells-10E5,iv) at the dose of 50 mg/kg on 7th day; conditions: route oral; outline: as §1
L1210 [6] = assay: In vivo antitumor activity against the L1210 leukemia cell line in mouse species B6D2F1 after peroral administration (inoculum cells-10E5,iv) at the dose of 50 mg/kg; conditions: route oral
TLX-5 [7] = assay: (§2) In vivo antitumor activity against the TLX5 lymphoma cell line in mouse species CBA/CA after intraperitoneal administration (inoculum cells-2x10E5,sc) at the dose of 160 mg/kg
Outline: (§3)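 CBA/CA mice were implanted sc with 2 × 10^5 TLX5 lymphoma cells. Compound was given ip on day 3 in 10% Me2SO in arachis oil, over 60 days, in groups of 5. T/C% = mean death day of treated/mean death day of controls. Survivors to day 60 were counted.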

TLX-5 [8] = assay: (§4) In vivo antitumor activity against the TLX5 lymphoma cell line in mouse species CBA/CA after intraperitoneal administration (inoculum cells-2x10E5,sc) at the dose of 20 mg/kg
Outline: (§5)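 CBA/CA mice were inoculated with 2 × 10^5 TLX5 lymphoma cells. Drug given intraperitoneally in 10% Me2SO in arachis oil, 5 mice per dose, and the experiment lasted 60 days. Survivors at 60 days were recorded. T/C % = mean death day of treated animals / mean death day of control animals.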

L1210 [9] = assay: In vivo antitumor activity against the L1210 leukemia cell line in mouse species B6D2F1 after peroral administration (inoculum cells-10E5,ip) at the dose of 40 mg/kg on 8th day; conditions: route oral; outline: as §1
L1210 [10] = assay: In vivo antitumor activity against the L1210 leukemia cell line in mouse species B6D2F1 after peroral administration (inoculum cells-10E5,ip) at the dose of 40 mg/kg; conditions: route oral
L1210 [11] = assay: In vivo antitumor activity against the L1210 leukemia cell line in mouse species B6D2F1 after peroral administration (inoculum cells-10E5,ip) at the dose of 160 mg/kg on 8th day; conditions: route oral; outline: as §1
TLX-5 [12] = assay: In vivo antitumor activity against the TLX5 lymphoma cell line in mouse species CBA/CA after intraperitoneal administration (inoculum cells-2x10E5,sc) at the dose of 320 mg/kg; outline: as §5
TLX-5 [13] = assay: In vivo antitumor activity against the TLX5 lymphoma cell line in mouse species CBA/CA after intraperitoneal administration (inoculum cells-2x10E5,sc) at the dose of 40 mg/kg; outline: as §5
L1210 [14] = assay: In vivo antitumor activity against the L1210 leukemia cell line in mouse species B6D2F1 after peroral administration (inoculum cells-10E5,ip at the dose of 160 mg/kg; conditions: route oral
L1210 [15] = assay: In vivo antitumor activity against the L1210 leukemia cell line in mouse species B6D2F1 after peroral administration (inoculum cells-10E5,ip) at the dose of 80 mg/kg; conditions: route oral
TLX-5 [16] = assay: (§6) In vivo antitumor activity against the TLX5 lymphoma cell line in mouse species CBA/CA after intraperitoneal administration (inoculum cells-2x10E5,sc) at the dose of 160 mg/kg on 5th day; outline: as §5
TLX-5 [17] = assay: In vivo antitumor activity against the TLX5 lymphoma cell line in mouse species CBA/CA after intraperitoneal administration (inoculum cells-2x10E5,sc) at the dose of 320 mg/kg on 5th day
TLX-5 [18] = assay: In vivo antitumor activity against the TLX5 lymphoma cell line in mouse species CBA/CA after intraperitoneal administration (inoculum cells-2x10E5,sc) at the dose of 20 mg/kg on 5th day
L1210 [19] = assay: In vivo antitumor activity against the L1210 leukemia cell line in mouse species B6D2F1 after peroral administration (inoculum cells-10E5,ip)at the dose of 320 mg/kg on 7th day; conditions: route oral; outline: as §1
TLX-5 [20] = assay: In vivo antitumor activity against the TLX5 lymphoma cell line in mouse species CBA/CA after intraperitoneal administration (inoculum cells-2x10E5,sc) at the dose of 80 mg/kg on 5th day
TLX-5 [21] = assay: In vivo antitumor activity against the TLX5 lymphoma cell line in mouse species CBA/CA after intraperitoneal administration (inoculum cells-2x10E5,sc) at the dose of 80 mg/kg; outline: as §5
L1210 [22] = assay: In vivo antitumor activity against the L1210 leukemia cell line in mouse species B6D2F1 after peroral administration (inoculum cells-10E5,ip) at the dose of 320 mg/kg; conditions: route oral
L1210 [23] = assay: In vivo antitumor activity against the L1210 leukemia cell line in mouse species B6D2F1 after peroral administration (inoculum cells-10E5,ip) at the dose of 80 mg/kg on 8th day; conditions: route oral; outline: as §1
TLX-5 [24] = assay: In vivo antitumor activity against the TLX5 lymphoma cell line in mouse species CBA/CA after intraperitoneal administration (inoculum cells-2x10E5,sc) at the dose of 40 mg/kg on 5th day
TLX-5 [25] = assay: In vivo antitumor activity against the TLX5 lymphoma cell line in mouse species CBA/CA after intraperitoneal administration (inoculum cells-2x10E5,sc) at the dose of 10 mg/kg on 5th day
TLX-5 [26] = assay: as §6; remark: listed apart in the source
TLX-5 [27] = assay: In vivo antitumor activity against the TLX5 lymphoma cell line in mouse species CBA/CA after intraperitoneal administration (inoculum cells-2x10E5,sc) at the dose of 10 mg/kg
TLX-5 [28] = assay: as §2; outline: as §5; remark: listed apart in the source
TLX-5 [29] = assay: In vivo antitumor activity against the TLX5 lymphoma cell line in mouse species CBA/CA after intraperitoneal administration (inoculum cells-2x10E5,sc) at the dose of 640 mg/kg on 5th day
TLX-5 [30] = assay: In vivo antitumor activity against the TLX5 lymphoma cell line in mouse species CBA/CA after intraperitoneal administration (inoculum cells-2x10E5,sc) at the dose of 640 mg/kg; outline: as §5
L1210 [31] = assay: In vivo antitumor activity against the L1210 leukemia cell line in mouse species B6D2F1 after peroral administration (inoculum cells-10E5,iv) at the dose of 20 mg/kg on 7th day; conditions: route oral; outline: as §1
L1210 [32] = assay: In vivo antitumor activity against the L1210 leukemia cell line in mouse species B6D2F1 after peroral administration (inoculum cells-10E5,iv) at the dose of 5 mg/kg on 7th day; conditions: route oral
TLX-5 [33] = assay: as §4; outline: as §3; remark: listed apart in the source
TLX-5 [34] = assay: In vivo antitumor activity against the TLX5 lymphoma cell line in mouse species CBA/CA after intraperitoneal administration (inoculum cells-2x10E5,sc) at the dose of 5 mg/kg on 5th day
L1210 [35] = assay: In vivo antitumor activity against the L1210 leukemia cell line in mouse species B6D2F1 after peroral administration (inoculum cells-10E5,iv) at the dose of 10 mg/kg on 7th day; conditions: route oral

O=C(NO)c1ncn2c(=O)n(CCCl)nnc12
T/C (L1210 [1]): 218% | Survivors (L1210 [2]): 0 | Survivors (L1210 [3]): 0 | T/C (L1210 [4]): 187%

O=C(NOCc1ccccc1)c1ncn2c(=O)n(CCCl)nnc12
Survivors (L1210 [5]): 0 | T/C (L1210 [1]): 98% | Survivors (L1210 [2]): 0 | Survivors (L1210 [3]): 0 | T/C (L1210 [4]): 98% | T/C (L1210 [6]): 98%

O=C(O)c1ncn2c(=O)n(CCCl)nnc12
Survivors (TLX-5 [7]): 0 | T/C (TLX-5 [8]): 102% | Survivors (L1210 [9]): 0 | T/C (L1210 [10]): 102% | Survivors (L1210 [11]): 0 | T/C (TLX-5 [12]): 223% | T/C (TLX-5 [13]): 103% | T/C (L1210 [14]): 107% | T/C (L1210 [15]): 101% | T/C (TLX-5 [16]): 108% | Survivors (TLX-5 [17]): 0 | Survivors (TLX-5 [18]): 0 | Survivors (L1210 [19]): 0 | Survivors (TLX-5 [20]): 0 | T/C (TLX-5 [21]): 106% | T/C (L1210 [22]): 106% | Survivors (L1210 [23]): 0 | Survivors (TLX-5 [24]): 0

[N-]=[N+]=NC(=O)c1ncn2c(=O)n(CCCl)nnc12
T/C (TLX-5 [8]): 97% | T/C (TLX-5 [13]): 96% | Survivors (TLX-5 [25]): 0 | Survivors (TLX-5 [26]): 0 | Survivors (TLX-5 [18]): 0 | Survivors (TLX-5 [20]): 0 | T/C (TLX-5 [21]): 106% | T/C (TLX-5 [27]): 101% | Survivors (TLX-5 [24]): 0

COC(=O)c1ncn2c(=O)n(CCCl)nnc12
T/C (TLX-5 [8]): 106% | T/C (TLX-5 [12]): 140% | T/C (TLX-5 [13]): 110% | Survivors (TLX-5 [26]): 0 | Survivors (TLX-5 [17]): 0 | Survivors (TLX-5 [18]): 0 | T/C (TLX-5 [28]): 123% | Survivors (TLX-5 [20]): 0 | T/C (TLX-5 [21]): 110% | Survivors (TLX-5 [24]): 0

CCOC(=O)CNC(=O)c1ncn2c(=O)n(CCCl)nnc12
T/C (TLX-5 [12]): 114% | Survivors (TLX-5 [29]): 0 | Survivors (TLX-5 [26]): 0 | Survivors (TLX-5 [17]): 0 | T/C (TLX-5 [28]): 105% | T/C (TLX-5 [30]): 139% | Survivors (TLX-5 [20]): 0 | T/C (TLX-5 [21]): 96%

O=C(Nc1ccccc1)c1ncn2c(=O)n(CCCl)nnc12
Survivors (TLX-5 [26]): 0 | Survivors (TLX-5 [17]): 0 | Survivors (TLX-5 [18]): 0 | Survivors (TLX-5 [20]): 0 | Survivors (TLX-5 [24]): 0

NC(=O)c1ncn2c(=O)n(CCCl)nnc12 [MITOZOLOMIDE]
Survivors (L1210 [31]): 0 | Survivors (L1210 [32]): 0 | Survivors (TLX-5 [25]): 0 | Survivors (TLX-5 [33]): 0 | Survivors (TLX-5 [34]): 0 | Survivors (L1210 [35]): 0
